Key:
Format in all cases: functional, cell-based
[1] = system: MCF7; experiment: Antiproliferative activity against human MCF7 cells after 24 hrs by MTT assay; conditions: MCF7, 24 h
Procedure, shortened: (§1)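 Cells grown at 37 °C in humidified 5% CO2 with benzylpenicillin and streptomycin. Compounds came from 0.01 mol/L DMSO stocks and were tested at eight two-fold dilutions in triplicate, with medium-only controls, for 24 h. MTT absorbance was read at 570 nm. Survival = A_treatment/A_control × 100. IC50 is the concentration giving 50% viability inhibition, as the mean of two separate experiments.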

[2] = system: BGC-823; experiment: Antiproliferative activity against human BGC823 cells after 24 hrs by MTT assay; conditions: BGC-823, 24 h; procedure, shortened: as §1
[3] = system: SMMC-7721; experiment: Antiproliferative activity against human SMMC7721 cells after 24 hrs by MTT assay; conditions: SMMC-7721, 24 h; procedure, shortened: as §1
[4] = system: HepG2; experiment: Antiproliferative activity against human HepG2 cells after 24 hrs by MTT assay; conditions: HepG2, 24 h
Procedure, shortened: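 Tetrazolium MTT viability test; cells exposed to compound 24 h, absorbance read at 570 nm. Survival ratio = A treated / A control × 100%; IC50 is the concentration giving 50% loss of viability. Eight concentrations in two-fold dilutions, triplicate wells, mean of two separate experiments. Compounds dissolved in DMSO (0.01 mol/L stock); control wells received medium only.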

`CC(C)=CCC12OC(C)(C)C3CC(C=C4C(=O)c5cccc(O)c5OC431)C2=O` (centres undefined) gave an IC50 [1] of 19.4 µM, an IC50 [2] of 19.3 µM and an IC50 [3] of 11.7 µM. The IC50 [4] was 14.3 µM.

Reference: ChEMBL document CHEMBL1759837, “Studies on chemical modification and biology of a natural product, gambogic acid (III): determination of the essential pharmacophore for biological activity” (Eur J Med Chem, 2011)
